Measured values published in ChEMBL document CHEMBL5724801, “EUbOPEN Chemogenomics Library - Multiplex” (2024).
Values joined by “and” are separate entries in the source; they are usually repeats but may differ in a detail not shown here. Equal values may be shown once.

Test system: U2OS
Test: Multiplex assay against U2OS
Assay type: toxicity, cell-based
Conditions: human
Summary of the method: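 Phenotypes for tubulin, mitochondrial mass and membrane permeability are expressed as per cents of healthy-nucleus cells. Cells were stained live at seeding with Hoechst33342, BioTracker Green Microtubule Cytoskeleton Dye, MitoTracker Red and Annexin V Alexa Fluor 680, then imaged after compound addition on a CQ1 microscope at 37°C and 5% CO2. Machine-learning gating in CellPathfinder separated Hoechst high-intensity objects from normal cells, divided normal cells by nuclear state (healthy, pyknosed, fragmented) and divided pyknosed cells into mitotic or apoptotic.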

[1] = 12 h, 1 µM, compound concentration 1 uM
[2] = 12 h, 10 µM, compound concentration 10 uM
[3] = 24 h, 1 µM, compound concentration 1 uM
[4] = 24 h, 10 µM, compound concentration 10 uM
[5] = 48 h, 1 µM, compound concentration 1 uM
[6] = 48 h, 10 µM, compound concentration 10 uM

`c1cc(OCCCN2CCCCC2)ccc1CN1CCCCC1` [JNJ-5207852] was tested, and the “Population Apoptotic (%)” value [1] was 76% and 58%, the “Population Fragmented Nuclei (%)” value [1] was 29% and 25% and the “Population Healthy Nuclei (%)” value [1] was 65% and 62%. For the same compound, the “Population Hoechst High Intensity Objects (%)” value [1] was 2% and 0%, the “Population Membrane Permeable-Phenotype (%)” value [1] was 5% and 7% and the “Population Mitochondria Different-Phenotype (%)” value [1] was 3%. For the same compound, the “Population Mitotic Cells (%)” value [1] was 23% and 41%, the “Population Normal (%)” value [1] was 97% and 99% and the “Population Pyknosed Nuclei (%)” value [1] was 5% and 11%. The “Population Tubulin-Different-Phenotype (%)” value [1] was 3%, the “Total Cell Count” value [1] was 253 and 106 and the “Population Apoptotic (%)” value [2] was 73% and 85%. The “Population Fragmented Nuclei (%)” value [2] was 34% and 13%, the “Population Healthy Nuclei (%)” value [2] was 57% and 80% and the “Population Hoechst High Intensity Objects (%)” value [2] was 2% and 4%. The “Population Membrane Permeable-Phenotype (%)” value [2] was 5% and 7%, the “Population Mitochondria Different-Phenotype (%)” value [2] was 3% and 9% and the “Population Mitotic Cells (%)” value [2] was 26% and 14%. The “Population Normal (%)” value [2] was 97% and 95%, the “Population Pyknosed Nuclei (%)” value [2] was 8% and 6% and the “Population Tubulin-Different-Phenotype (%)” value [2] was 3% and 6%. For the same compound, the “Total Cell Count” value [2] was 228 and 120, the “Population Apoptotic (%)” value [3] was 84% and 66% and the “Population Fragmented Nuclei (%)” value [3] was 25% and 21%. For the same compound, the “Population Healthy Nuclei (%)” value [3] was 65% and 68%, the “Population Hoechst High Intensity Objects (%)” value [3] was 1% and 0% and the “Population Membrane Permeable-Phenotype (%)” value [3] was 3% and 4%. The “Population Mitochondria Different-Phenotype (%)” value [3] was 2%, the “Population Mitotic Cells (%)” value [3] was 16% and 33% and the “Population Normal (%)” value [3] was 98% and 100%. The “Population Pyknosed Nuclei (%)” value [3] was 8% and 10%, the “Population Tubulin-Different-Phenotype (%)” value [3] was 2% and 4% and the “Total Cell Count” value [3] was 287 and 119. The “Population Apoptotic (%)” value [4] was 82% and 84%, the “Population Fragmented Nuclei (%)” value [4] was 28% and 10% and the “Population Healthy Nuclei (%)” value [4] was 62% and 80%. For the same compound, the “Population Hoechst High Intensity Objects (%)” value [4] was 1%, the “Population Membrane Permeable-Phenotype (%)” value [4] was 4% and 8% and the “Population Mitochondria Different-Phenotype (%)” value [4] was 3% and 5%. The “Population Mitotic Cells (%)” value [4] was 17% and 15%, the “Population Normal (%)” value [4] was 98% and the “Population Pyknosed Nuclei (%)” value [4] was 8%. For the same compound, the “Population Tubulin-Different-Phenotype (%)” value [4] was 3% and 8%, the “Total Cell Count” value [4] was 271 and 157 and the “Population Apoptotic (%)” value [5] was 82% and 76%. For the same compound, the “Population Fragmented Nuclei (%)” value [5] was 21% and 19%, the “Population Healthy Nuclei (%)” value [5] was 69% and 71% and the “Population Hoechst High Intensity Objects (%)” value [5] was 2% and 3%. The “Population Membrane Permeable-Phenotype (%)” value [5] was 4% and 9%, the “Population Mitochondria Different-Phenotype (%)” value [5] was 2% and 4% and the “Population Mitotic Cells (%)” value [5] was 17% and 23%. The “Population Normal (%)” value [5] was 97% and 96%, the “Population Pyknosed Nuclei (%)” value [5] was 8% and the “Population Tubulin-Different-Phenotype (%)” value [5] was 4% and 3%. The “Total Cell Count” value [5] was 400 and 152, the “Population Apoptotic (%)” value [6] was 86% and 93% and the “Population Fragmented Nuclei (%)” value [6] was 22% and 14%. The “Population Healthy Nuclei (%)” value [6] was 70% and 78%, the “Population Hoechst High Intensity Objects (%)” value [6] was 2% and 1% and the “Population Membrane Permeable-Phenotype (%)” value [6] was 7% and 6%. The “Population Mitochondria Different-Phenotype (%)” value [6] was 3% and 2%, the “Population Mitotic Cells (%)” value [6] was 13% and 6% and the “Population Normal (%)” value [6] was 97% and 98%. For the same compound, the “Population Pyknosed Nuclei (%)” value [6] was 6%, the “Population Tubulin-Different-Phenotype (%)” value [6] was 5% and 4% and the “Total Cell Count” value [6] was 345 and 245.

In the case of `COC(=O)c1ccc2c(c1)NC(=O)/C2=C(\Nc1ccc(N(C)C(=O)CN2CCN(C)CC2)cc1)c1ccccc1` [NINTEDANIB], the “Population Apoptotic (%)” value [1] is reported as 50% and 43.75%, the “Population Fragmented Nuclei (%)” value [1] is reported as 2.42% and 2.88% and the “Population Healthy Nuclei (%)” value [1] is reported as 89.37% and 85.61%. The “Population Hoechst High Intensity Objects (%)” value [1] was 0%, the “Population Membrane Permeable-Phenotype (%)” value [1] was 1.62% and 4.2% and the “Population Mitochondria Different-Phenotype (%)” value [1] was 0% and 14.29%. The “Population Mitotic Cells (%)” value [1] was 50% and 56.25%, the “Population Normal (%)” value [1] was 100% and the “Population Pyknosed Nuclei (%)” value [1] was 8.21% and 11.51%. The “Population Tubulin-Different-Phenotype (%)” value [1] was 1.89% and 2.52%, the “Total Cell Count” value [1] was 414 and 139 and the “Population Apoptotic (%)” value [2] was 48.33% and 44.44%. For the same compound, the “Population Fragmented Nuclei (%)” value [2] was 3.26% and 6.04%, the “Population Healthy Nuclei (%)” value [2] was 72.3% and 74.18% and the “Population Hoechst High Intensity Objects (%)” value [2] was 0%. For the same compound, the “Population Membrane Permeable-Phenotype (%)” value [2] was 21.97% and 30.37%, the “Population Mitotic Cells (%)” value [2] was 51.67% and 55.56% and the “Population Normal (%)” value [2] was 100%. For the same compound, the “Population Pyknosed Nuclei (%)” value [2] was 24.44% and 19.78%, the “Population Tubulin-Different-Phenotype (%)” value [2] was 64.79% and 29.63% and the “Total Cell Count” value [2] was 491 and 182. The “Population Apoptotic (%)” value [3] was 35.56% and 50%, the “Population Fragmented Nuclei (%)” value [3] was 1.16% and 2.33% and the “Population Healthy Nuclei (%)” value [3] was 90.15% and 79.07%. The “Population Hoechst High Intensity Objects (%)” value [3] was 0%, the “Population Membrane Permeable-Phenotype (%)” value [3] was 1.07% and 1.47% and the “Population Mitotic Cells (%)” value [3] was 64.44% and 50%. The “Population Normal (%)” value [3] was 100%, the “Population Pyknosed Nuclei (%)” value [3] was 8.69% and 18.6% and the “Population Tubulin-Different-Phenotype (%)” value [3] was 1.28% and 1.47%. The “Population Apoptotic (%)” value [4] was 62.5% and 65.62%, the “Population Fragmented Nuclei (%)” value [4] was 5.58% and 6.29% and the “Population Healthy Nuclei (%)” value [4] was 63.02% and 57.14%. For the same compound, the “Population Hoechst High Intensity Objects (%)” value [4] was 0%, the “Population Membrane Permeable-Phenotype (%)” value [4] was 6.23% and 9% and the “Population Mitotic Cells (%)” value [4] was 37.5% and 34.38%. For the same compound, the “Population Normal (%)” value [4] was 100%, the “Population Pyknosed Nuclei (%)” value [4] was 31.4% and 36.57% and the “Population Tubulin-Different-Phenotype (%)” value [4] was 63.93% and 46%. The “Total Cell Count” value [4] was 484 and 175, the “Population Apoptotic (%)” value [5] was 57.5% and 53.12% and the “Population Fragmented Nuclei (%)” value [5] was 1.52% and 3.23%. The “Population Healthy Nuclei (%)” value [5] was 89.14% and 83.87%, the “Population Hoechst High Intensity Objects (%)” value [5] was 0% and the “Population Membrane Permeable-Phenotype (%)” value [5] was 2.1% and 4.33%. For the same compound, the “Population Mitochondria Different-Phenotype (%)” value [5] was 0.26% and 9.62%, the “Population Mitotic Cells (%)” value [5] was 42.5% and 46.88% and the “Population Normal (%)” value [5] was 100%. For the same compound, the “Population Pyknosed Nuclei (%)” value [5] was 9.35% and 12.9%, the “Population Tubulin-Different-Phenotype (%)” value [5] was 1.57% and 3.37% and the “Population Apoptotic (%)” value [6] was 78.69% and 91.94%. The “Population Fragmented Nuclei (%)” value [6] was 1.9% and 1.52%, the “Population Healthy Nuclei (%)” value [6] was 54.63% and 51.52% and the “Population Hoechst High Intensity Objects (%)” value [6] was 0.24% and 0%. The “Population Membrane Permeable-Phenotype (%)” value [6] was 1.74% and 8.82%, the “Population Mitochondria Different-Phenotype (%)” value [6] was 29.13% and 51.47% and the “Population Mitotic Cells (%)” value [6] was 21.31% and 8.06%. The “Population Normal (%)” value [6] was 99.76% and 100%, the “Population Pyknosed Nuclei (%)” value [6] was 43.47% and 46.97% and the “Population Tubulin-Different-Phenotype (%)” value [6] was 69.57% and 76.47%.
